Results reported in ChEMBL document CHEMBL1126090, “Electrophilic opioid ligands. Oxygen tethered alpha-methylene-gamma-lactone, acrylate, isothiocyanate, and epoxide derivatives of 6 beta-naltrexol” (J Med Chem, 1992).

Tests used:
Mu-type opioid receptor = Mu-type opioid receptor (Cavia porcellus, UniProt P97266); test: inhibition of 1.0 nM [3H]- DAGO binding to guinea pig brain membrane opioid receptor mu
Summary of the method: (§1)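 Crude guinea pig brain membrane homogenate. Compounds as free amine in 50% acetic acid, serially diluted in water; nine concentrations in competition with radioligand ([3H]DAGO for μ; [3H]bremazocine plus unlabeled DAGO and DPDPE for κ). Incubated in 50 mM Tris-HCl pH 7.4, 25 °C, 1 h. Then GF/B filtration, two cold buffer rinses, scintillation counting. IC50 by log-probit analysis.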

[1] = biological target: Opioid receptors; mu/kappa/delta; test: Inhibition of 0.5 nM [3H]bremazocine binding to guinea pig brain membrane opioid receptors; set-up: species or system Cavia porcellus
[2] = biological target: Kappa-type opioid receptor (Cavia porcellus, UniProt P41144); test: Displacement of 0.5 nM [3H]bremazocine from guinea pig brain membrane opioid receptor kappa with 100 nM DAGO and 100 nM DPDPE; summary of the method: as §1
[3] = biological target: T1, Opioid receptors; mu/kappa/delta (Homo sapiens) (UniProt P41145+P41143+P35372); test: Compound was evaluated for the percent recovery of 0.5 nM of [3H]- bremazocine binding to total opioid receptor in guinea pig brain membranes at 50 (nM) concentration protection by 1 uM Naloxone.; format: cell membranes; conditions: Cavia porcellus, Membrane, target entry is the homologue from another species
Summary of the method: (§2)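 Membranes were then washed (4-fold dilution, 20000g for 15 min, 37 °C for 15 min in 3 volumes, recentrifuged) and assayed with the named radioligand by filtration binding. Reported as percent recovery.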

[4] = biological target: T1, Opioid receptors; mu/kappa/delta (Homo sapiens); test: Compound was evaluated for the percent recovery of 0.5 nM of [3H]- bremazocine binding to total opioid receptor in unwashed guinea pig brain membranes at 50 (nM) concentration of the compound; format: cell membranes; conditions: Cavia porcellus, Membrane, target entry is the homologue from another species
[5] = biological target: T1, Opioid receptors; mu/kappa/delta (Homo sapiens); test: Compound was evaluated for the percent recovery of 0.5 nM of [3H]- bremazocine binding to total opioid receptor in washed guinea pig brain membranes at 50 (nM) concentration of the compound; format: cell membranes; conditions: Cavia porcellus, Membrane, target entry is the homologue from another species
Summary of the method: (§3)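 Guinea pig brain membranes were exposed to ligand for 1 h at 25 °C. Washing: 4-fold dilution with buffer, 20000g for 15 min, pellet resuspended in 3 volumes of buffer, 37 °C for 15 min, recentrifuged, resuspended in the original volume. Rebinding with the named radioligand in Tris-HCl pH 7.4, 25 °C, 1 h, filtration, scintillation. Reported as percent recovery.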

[6] = biological target: Mu-type opioid receptor (Cavia porcellus) (UniProt P97266); test: Compound was evaluated for the percent recovery of 1.0 nM of [3H]- DAGO binding to opioid receptor mu in guinea pig brain membranes at 10 (nM) concentration protection by 1 uM Naloxone.; format: cell membranes; conditions: Membrane; summary of the method: as §2
[7] = biological target: Mu-type opioid receptor (Cavia porcellus) (UniProt P97266); test: Compound was evaluated for the percent recovery of 1.0 nM of [3H]- DAGO binding to opioid receptor mu in un washed guinea pig brain membranes at 10 (nM) concentration; conditions: Membrane
[8] = biological target: Delta-type opioid receptor (Homo sapiens) (UniProt P41143); test: Compound was evaluated for the percent recovery of 1.0 nM of [3H]- DPDPE binding to Opioid receptor delta 1 in guinea pig brain membranes at 22(nM) concentration protection by 1 uM Naloxone.; format: cell membranes; conditions: Cavia porcellus, Membrane, target entry is the homologue from another species; summary of the method: as §2
[9] = biological target: Mu-type opioid receptor (Cavia porcellus) (UniProt P97266); test: Compound was evaluated for the percent recovery of 1.0 nM of [3H]- DAGO binding to opioid receptor mu in washed guinea pig brain membranes at 10 (nM) concentration; format: cell membranes; conditions: Membrane; summary of the method: as §3
[10] = biological target: T1, Opioid receptors; mu/kappa/delta (Homo sapiens); test: Compound was evaluated for the percent recovery of 0.5 nM of [3H]- bremazocine binding to of total opioid receptor in washed guinea pig brain membranes at 50 (nM) concentration of the compound; format: cell membranes; conditions: Cavia porcellus, Membrane, target entry is the homologue from another species; summary of the method: as §3
[11] = biological target: Mu-type opioid receptor (Cavia porcellus) (UniProt P97266); test: Compound was evaluated for the percent recovery of 1.0 nM of [3H]- DAGO binding to opioid receptor mu in washed guinea pig brain membranes at 10(nM) concentration; format: cell membranes; conditions: Membrane; summary of the method: as §3
[12] = biological target: Delta-type opioid receptor (Homo sapiens) (UniProt P41143); test: Compound was evaluated for the percent recovery of 1.0 nM of [3H]- DPDPE binding to Opioid receptor delta 1 in guinea pig brain membranes at 17(nM) concentration protection by 1 uM Naloxone.; format: cell membranes; conditions: Cavia porcellus, Membrane, target entry is the homologue from another species; summary of the method: as §2
[13] = biological target: T1, Opioid receptors; mu/kappa/delta (Homo sapiens); test: Compound was evaluated for the percent recovery of 0.5 nM of [3H]- bremazocine binding to of total opioid receptor in unwashed guinea pig brain membranes at 50(nM) concentration of the compound; format: cell membranes; conditions: Cavia porcellus, Membrane, target entry is the homologue from another species
[14] = biological target: Mu-type opioid receptor (Cavia porcellus) (UniProt P97266); test: Compound was evaluated for the percent recovery of 1.0 nM of [3H]- DAGO binding to opioid receptor mu in un washed guinea pig brain membranes at 10(nM) concentration; conditions: Membrane

Sequence of Kappa-type opioid receptor (P41144 whole entry): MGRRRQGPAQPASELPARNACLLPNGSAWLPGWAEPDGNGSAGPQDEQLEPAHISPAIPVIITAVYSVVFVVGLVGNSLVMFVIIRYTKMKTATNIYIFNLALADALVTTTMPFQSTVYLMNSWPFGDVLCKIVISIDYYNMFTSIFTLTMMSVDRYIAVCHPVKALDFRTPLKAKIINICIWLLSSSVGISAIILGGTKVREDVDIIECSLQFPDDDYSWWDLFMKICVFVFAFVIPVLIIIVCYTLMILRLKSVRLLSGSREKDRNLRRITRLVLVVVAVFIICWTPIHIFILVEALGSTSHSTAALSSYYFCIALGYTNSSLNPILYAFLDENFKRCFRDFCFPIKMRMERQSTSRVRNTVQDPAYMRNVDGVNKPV
Sequence of Mu-type opioid receptor (P97266 whole entry): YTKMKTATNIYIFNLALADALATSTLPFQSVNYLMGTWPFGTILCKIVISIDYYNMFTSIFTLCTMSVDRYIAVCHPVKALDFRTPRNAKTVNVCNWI
Sequence of Mu-type opioid receptor (Cavia porcellus) (P97266 whole entry): as above
T1 sequence (P35372 whole entry, looked up): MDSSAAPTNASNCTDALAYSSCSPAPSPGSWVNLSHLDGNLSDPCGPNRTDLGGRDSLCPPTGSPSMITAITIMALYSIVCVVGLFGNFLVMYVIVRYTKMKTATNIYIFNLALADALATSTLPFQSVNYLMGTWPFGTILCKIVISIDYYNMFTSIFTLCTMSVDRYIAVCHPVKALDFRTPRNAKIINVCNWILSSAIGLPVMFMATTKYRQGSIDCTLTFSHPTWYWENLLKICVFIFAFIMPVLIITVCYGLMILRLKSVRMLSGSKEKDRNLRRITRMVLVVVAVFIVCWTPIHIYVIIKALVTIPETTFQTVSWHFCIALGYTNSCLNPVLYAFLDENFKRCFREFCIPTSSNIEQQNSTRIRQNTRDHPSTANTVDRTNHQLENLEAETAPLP
T1 sequence (P41143 whole entry, looked up): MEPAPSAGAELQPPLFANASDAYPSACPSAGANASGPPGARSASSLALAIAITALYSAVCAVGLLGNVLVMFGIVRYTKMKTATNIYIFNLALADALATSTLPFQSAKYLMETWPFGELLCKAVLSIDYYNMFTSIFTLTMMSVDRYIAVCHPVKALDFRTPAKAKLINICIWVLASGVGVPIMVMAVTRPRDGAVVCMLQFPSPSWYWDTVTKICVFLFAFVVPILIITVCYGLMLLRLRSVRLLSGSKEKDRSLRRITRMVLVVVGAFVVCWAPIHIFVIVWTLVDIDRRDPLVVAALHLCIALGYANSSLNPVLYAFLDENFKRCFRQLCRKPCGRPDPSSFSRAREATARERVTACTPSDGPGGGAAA
T1 sequence (P41145 whole entry, looked up): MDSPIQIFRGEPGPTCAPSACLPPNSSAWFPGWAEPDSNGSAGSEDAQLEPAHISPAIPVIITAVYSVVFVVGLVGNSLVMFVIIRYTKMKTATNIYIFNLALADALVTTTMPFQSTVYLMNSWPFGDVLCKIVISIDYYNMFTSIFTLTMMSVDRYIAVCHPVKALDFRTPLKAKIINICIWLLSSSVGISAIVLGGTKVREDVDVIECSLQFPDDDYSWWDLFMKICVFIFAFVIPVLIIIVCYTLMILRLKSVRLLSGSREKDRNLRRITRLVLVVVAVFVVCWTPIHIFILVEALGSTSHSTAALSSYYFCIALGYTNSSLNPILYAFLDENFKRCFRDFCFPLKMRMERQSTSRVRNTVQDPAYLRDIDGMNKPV
Sequence of Delta-type opioid receptor (Homo sapiens) (P41143 whole entry): as the sequence (P41143 whole entry, looked up) above

| Structure (SMILES) | IC50 (Mu-type opioid receptor) [nM] | IC50 [1] [nM] | IC50 [2] [nM] | % recovery [3] | % recovery [4] | % recovery [5] | % recovery [6] | % recovery [7] | % recovery [8] | % recovery [9] | % recovery [10] | % recovery [11] | % recovery [12] | % recovery [13] | % recovery [14] |
| --- | --- | --- | --- | --- | --- | --- | --- | --- | --- | --- | --- | --- | --- | --- | --- |
| Oc1ccc2c3c1O[C@H]1[C@H](OC[C@H]4CO4)CC[C@@]4(O)[C@@H](C2)N(CC2CC2)CC[C@]314 | 2.9 | 11 | 17 | – | – | – | – | – | – | – | – | – | – | – | – |
| Oc1ccc2c3c1O[C@H]1[C@H](OC[C@@H]4CO4)CC[C@@]4(O)[C@@H](C2)N(CC2CC2)CC[C@]314 | 3.5 | 12 | 17 | 88 | 10 | 79 | – | – | – | – | – | – | – | – | – |
| C=C1C[C@H](CO[C@@H]2CC[C@@]3(O)[C@H]4Cc5ccc(O)c6c5[C@@]3(CCN4CC3CC3)[C@H]2O6)OC1=O | 4.2 | 19 | 44 | – | – | – | 88 | – | – | – | – | – | – | – | – |
| C=C1C[C@H](CO[C@@H]2CC[C@@]3(OC(C)=O)[C@H]4Cc5ccc(O)c6c5[C@@]3(CCN4CC3CC3)[C@H]2O6)OC1=O | 2.2 | 15 | 48 | 84 | 27 | 68 | 94 | 10 | 86 | 49 | – | – | – | – | – |
| C=C1C[C@@H](CO[C@@H]2CC[C@@]3(O)[C@H]4Cc5ccc(O)c6c5[C@@]3(CCN4CC3CC3)[C@H]2O6)OC1=O | 3.4 | 18 | 28 | – | – | – | – | – | – | – | – | – | – | – | – |
| C=C1C[C@@H](CO[C@@H]2CC[C@@]3(OC(C)=O)[C@H]4Cc5ccc(O)c6c5[C@@]3(CCN4CC3CC3)[C@H]2O6)OC1=O | 2.8 | 14 | 25 | 61 | – | – | 55 | – | – | – | 54 | 71 | 71 | 20 | 21 |
